CRFBP-R2 block = blocks CRF-induced signaling of the CRF-BP/CRF-R2 complex. 0.59% of 350,000 active. AID 588475. HEK293 CRF-R2/CRF-BP, CRF-induced calcium fluorescence. inhibition, % at 11.8 µM;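 active = inhibition of the ligand-induced calcium signal above about 50% at the single tested concentration, limit read from the data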
Jurkat NFkB inh = inhibitors of the PMA/ionomycin-induced NF-kB reporter in Jurkat cells | PMA/ionomycin-induced NF-kB luciferase reporter, luminescence | inhibition, % at 4 µM | 0.53% of 330,000 active | AID 435003; in the data active = inhibition above about 50%
697 NFkB inh = inhibitors of the PMA/ionomycin-induced NF-kB reporter in 697 B cells. inhibition, % at 4 µM. 697 B-cell NF-kB luciferase reporter, 16 h. 0.33% of 330,000 active; in the data active = inhibition above about 35%
UPR CHOP act = apoptotic UPR (CHOP) activation. 0.34% of 330,000 active. CHO-CHOP luciferase reporter, luminescence; percent of tunicamycin response over DMSO baseline. activation, % at 10 µM;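 active = at 10 µM dose, activation of 40% or more, normalized to positive control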;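 also: 100% = tunicamycin at 10 µg/mL and 0% = DMSO alone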
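Assay system: CHO cells with stable CHOP pathway luciferase reporter; Buffer or medium: F12 plus 10% serum; Times: 16-18 h cell attachment, then 6 h compound exposure, 37 °C; Signal: luciferase luminescence; Read-out basis: percent activation relative to tunicamycin control; Control set: tunicamycin high control, DMSO low control.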
XBP1 UPR activ = activators of adaptive arm of unfolded protein response (XBP1); CHO-XBP1 luciferase reporter, IRE1-XBP1 UPR activation, luminescence; percent of tunicamycin response, DMSO as zero; 0.33% of 330,000 active; activation, % at 20 µM; AID 463104;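 active = versus positive control, 20 µM dose yields 30% or more activation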;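 also: 100% = tunicamycin at 10 µg/mL and 0% = DMSO only wells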
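Material: IRE1-XBP1 luciferase reporter CHO line / Quantity: one thousand reporter cells per well / Buffer or medium: F12 with 10% serum / Compound: 20 µM single concentration, DMSO 1% / Times: 6 h treatment, 37 °C / Detection: Steady-Glo luciferase glow luminescence, 10 min after reagent addition / Benchmarks: tunicamycin high, DMSO low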
Jurkat NFkB conf = lowers PMA/ionomycin-induced NF-kB signal in Jurkat cells; shares compounds with Jurkat NFkB inh; Jurkat NF-kB luciferase, 16 h; inhibition, % at 4 µM; 27% of 2,700 active;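 active = inhibition reaching about 45% at 4 µM in either replicate, limit read from the data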;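 also: plate controls were PMA/ionomycin stimulated DMSO wells for no effect and unstimulated DMSO wells for full effect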
Numbers without * were called inactive; / = no result shown. This is a sample that favours compounds with a hit; in the whole collection about 1.8% have one here.

SMILES	CRFBP-R2 block	Jurkat NFkB inh	697 NFkB inh	UPR CHOP act	XBP1 UPR activ	Jurkat NFkB conf
Cc1c(NS(=O)(=O)c2cc(C(=O)OCC(=O)c3ccccc3F)ccc2Cl)c(=O)n(-c2ccccc2)n1C	16	/	/	/	/	/
Cc1cccc(OCC(=O)Nc2cc(C)ccc2O)c1	17	72*	29	-2	-3	55*
COc1ccc(CN2C(=O)C(CC(=O)NCCc3ccccn3)CC(C(=O)N(C)C)=C2C)cc1 (centres undefined)	-3	/	/	/	/	/
CC(=Nc1ccc(C)cc1C)c1sc2ccccc2c1O	-33	-203	-173	5	-2	-40
CC(=O)c1c(C)[nH]c(C(=O)CSc2ncnc3sc(-c4ccccc4)cc23)c1C	2	52*	-32	5	-2	14
Cc1ccc(C(=O)Nc2ccc3c4c(cccc24)CC3)cc1[N+](=O)[O-]	-21	85*	-22	0	0	13
Cc1ccc(NC(=O)c2cc(=O)[nH]c3ccccc23)cc1	5	-28	2	1	-3	/
O=C(NC12CC3CC(CC(C3)C1)C2)c1ccco1	1	-13	-18	0	-2	/
COc1ccc(/C=N/Nc2nc(Nc3ccccc3)nc(N3CCCC3)n2)cc1[N+](=O)[O-]	-20	-4	17	39	13	/
O=C(Nc1ccc(Cl)cn1)c1cc2ccccc2o1	-20	-152	-232	3	-2	-102
Fc1ccc(-n2nnc(-c3cccnc3Cl)n2)cc1	3	-152	-152	4	-2	-76
CC(OC(=O)Cn1cnc2c1c(=O)n(C)c(=O)n2C)C(=O)NC1(C#N)CCCCC1 (centres undefined)	20	-20	-11	-1	-2	/
COc1cc(NC(=O)CSc2nccc(C)n2)c(C(=O)O)cc1OC	13	-5	9	-1	-3	/
COc1ccc2nc(Nc3nc(CSc4nc5ccccc5[nH]4)cc(=O)[nH]3)nc(C)c2c1	-7	49	18	-1	2	/
O=C(Nc1ccc2c(c1)OCCO2)c1ccc(Cl)c(Cl)c1	0	-151	-45	5	-4	-132
CC(C)c1ccc(C(=O)N(c2ccccn2)C(C)c2ccco2)cc1 (centres undefined)	-10	-165	-46	5	5	-78
Cc1ccc2oc(C(=O)Nc3cc(C)on3)c(C)c2c1	-11	-169	-47	-3	-1	-75
CC(Sc1nccn1C)C(=O)Nc1ccc(Cl)cn1 (centres undefined)	10	2	3	0	0	/
O=C(/C=C\Nc1ccc2c(c1)OCO2)c1ccccn1	-12	55*	-52	-10	-11	-38
COc1ccc(/C=C2\CCCC3C2=NN(C(=O)CSc2ncn[nH]2)C3c2ccc(OC)cc2)cc1 (centres undefined)	16	61*	6	1	-4	-27
Cc1cccc(NC(=O)[C@@H]2CCCN2C(=O)OC(C)(C)C)c1	1	1	12	0	-2	/
O=C(NCCOc1ccccc1F)c1cc([N+](=O)[O-])ccc1N1CCOCC1	6	57*	-8	2	-9	30
CC1(C)CCC(=O)N2CC[C@H]3c4cc5ccccc5nc4C[C@@H]1[C@H]32	18	/	/	/	/	/
Cc1ccc(S(=O)(=O)N2C[C@H]3C(=O)C[C@@H](c4ccccc4F)N(S(=O)(=O)c4ccc(C)cc4)[C@H]3C[C@H]2c2cccc3ccccc23)cc1	-6	/	/	/	/	/
c1cncc(-c2ccc3ncnc(NCc4cccs4)c3c2)c1	0	-8	1	0	5	/
SMILES	CRFBP-R2 block	Jurkat NFkB inh	697 NFkB inh	UPR CHOP act	XBP1 UPR activ	Jurkat NFkB conf
COc1ccccc1N(Cc1ccccc1)S(=O)(=O)c1cccc(C(=O)Nc2ncccc2C)c1	-2	-6	2	-2	-3	/
Cc1ccc(O)c(NC(=O)c2cc(-c3ccc(F)cc3)on2)c1	-19	71*	-66	6	2	-11
N#Cc1ccc(OS(=O)(=O)c2ccc(-c3ccon3)s2)cc1	40	/	/	/	/	/
Cc1ccc(C)c(N/C(N)=N/c2nc(C)cc(C)n2)c1	-34	4	-29	0	-7	/
CC1CN(C(=O)CCC(=O)N2CCCCC2)c2ccccc2O1 (centres undefined)	6	4	-15	0	-1	/
Cc1no[n+]([O-])c1COc1ccc(/C=N/n2nnnc2N)cc1	15	50*	-11	0	-1	14
